Assays:
[1] = tested on: Vesicular stomatitis virus; experiment: Antiviral activity against VSV Indiana ATCC VR-158 infected in african green monkey Vero-76 cells after 2 days by plaque reduction assay; type: functional, organism-based; conditions: Indiana ATCC VR-158, Vero 76, 48 h
[2] = Cytotoxicity against MDBK cells assessed as reduction in cell viability after 72 hrs by MTT assay; type: cell-based, Bos taurus; conditions: cattle
Summary of the method: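 MDBK cells seeded at 6 × 10^5 cells/mL in MEM-E with L-glutamine, 1 mM sodium pyruvate, kanamycin and 10% horse serum. Mock-infected cultures held with serial compound dilutions at 37 °C, 5% CO2. MTT viability read after 72 h. 50% cytotoxic concentration from linear regression as % of untreated controls. Three independent determinations.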

[3] = tested on: Respiratory syncytial virus; experiment: Antiviral activity against RSVA2 ATCC VR-1540 infected in african green monkey Vero-76 cells after 5 days by plaque reduction assay; type: functional, organism-based; conditions: human respiratory syncytial virus, A2 ATCC VR-1540, Vero 76, 120 h
Coxsackievirus B5 = experiment: Antiviral activity against CVB-5 virus Faulkner ATCC VR-185 infected in african green monkey Vero-76 cells after 3 days by plaque reduction assay; type: functional, organism-based; conditions: Enterovirus B, Faulkner ATCC VR-185, Vero 76, 72 h
[4] = Cytotoxicity against human MT4 cells assessed as reduction in cell proliferation after 96 hrs by MTT assay; type: cell-based
Summary of the method: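 MT-4 cells in exponential growth seeded at 1 × 10^5 cells/mL in RPMI-1640 with 10% FBS and penicillin/streptomycin. Cultured with serial compound dilutions at 37 °C, 5% CO2. MTT viability after 96 h. CC50 by linear regression against untreated controls. Mean of three independent determinations.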

[5] = tested on: Human poliovirus 1 strain Sabin; experiment: Antiviral activity against Human poliovirus 1 strain Sabin 1 virus infected in african green monkey Vero-76 cells after 2 days by plaque reduction assay; type: functional, organism-based; conditions: Enterovirus C, 1, Vero 76, 48 h
[6] = Cytotoxicity against BHK21 cells assessed as reduction in cell viability after 72 hrs by MTT assay; type: cell-based, Mesocricetus auratus, BHK-21; conditions: hamster
Summary of the method: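 BHK cells seeded at 1 × 10^6 cells/mL in MEM-E with L-glutamine, 1 mM sodium pyruvate, kanamycin and 10% FBS. Mock-infected cells exposed to serial dilutions of compound at 37 °C, 5% CO2, run in parallel with the antiviral assays. Viability by MTT at 72 h. CC50 by linear regression vs untreated controls. Mean of three independent determinations.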

[7] = tested on: Mammalian orthoreovirus 1; experiment: Antiviral activity against Reovirus 1 ATCC VR- 214 infected in BHK21 cells assessed as protection against virus-induced cytopathic effect after 3 or 4 days by MTT assay; type: functional, cell-based; conditions: Mammalian orthoreovirus 1, ATCC VR- 214, BHK-21
Summary of the method: (§1)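 BHK-21 (YFV, Reo-1) or MDBK (BVDV) cells seeded at 5 × 10^4 or 3 × 10^4 cells/well and grown overnight to confluence. Monolayers infected at m.o.i. 0.01 in maintenance medium (MEM-Earle, 0.5% inactivated FBS). Serial compound dilutions added 2 h after infection; 37 °C for 3-4 days. Viability read by MTT. EC50 by linear regression versus untreated controls; mean of three determinations.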

[8] = Cytotoxicity against african green monkey Vero 76 cells assessed as reduction in cell viability after 48 to 96 hrs by MTT assay; type: cell-based; conditions: chlorocebus sabaeus
Summary of the method: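 Vero-76 cells plated at 4 × 10^5 cells/mL in D-MEM with L-glutamine, kanamycin and 10% FBS. Incubated with serial dilutions of test compounds at 37 °C, 5% CO2 for 48-96 h. Viability by MTT. CC50 by linear regression relative to untreated cells. Mean of three independent runs.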

[9] = tested on: Bovine viral diarrhea virus 1; experiment: Antiviral activity against BVDV NADL ATCC VR-534 infected in MDBK cells assessed as protection against virus-induced cytopathic effect after 3 or 4 days by MTT assay; type: functional, organism-based; conditions: Bovine viral diarrhea virus isolates and strains, NADL ATCC VR-534, MDBK; summary of the method: as §1
Yellow fever virus = experiment: Antiviral activity against YFV 17-D vaccine (Stamaril Pasteur J07B01) infected in BHK21 cells assessed as protection against virus-induced cytopathic effect after 3 or 4 days by MTT assay; type: functional, organism-based; conditions: BHK-21; summary of the method: as §1
Human alphaherpesvirus 1 = experiment: Antiviral activity against HSV-1 KOS ATCC VR- 1493 infected in african green monkey Vero-76 cells after 3 days by plaque reduction assay; type: functional, organism-based; conditions: Human alphaherpesvirus 1, KOS ATCC VR1493, Vero 76, 72 h
[10] = tested on: Human immunodeficiency virus 1; experiment: Antiviral activity against HIV-1 3B infected in human MT4 cells assessed as protection against virus-induced cytopathic effect after 4 days by MTT assay; type: functional, organism-based; conditions: Human immunodeficiency virus 1, 3B, MT4, 96 h
Summary of the method: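 MT-4 cells (1 × 10^4/well in RPMI) with or without serial compound dilutions, infected with HIV-1 at 100 CCID50 (m.o.i. 0.01). After 4 days at 37 °C, protection from cytopathogenicity read by MTT. EC50 by linear regression versus untreated controls; mean of three independent determinations.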

Vaccinia virus = experiment: Antiviral activity against VV Elstree ATCC VR-1549 infected in african green monkey Vero-76 cells after 3 days by plaque reduction assay; type: functional, organism-based; conditions: Orthopoxvirus vaccinia, Elstree ATCC VR-1549, Vero 76, 72 h

c1ccc(-c2nc3cc4cccnc4cc3n2C2CCCCC2)cc1
EC50 [1]: > 35 µM | CC50 at 72 h [2]: > 100 µM | EC50 [3]: > 35 µM | EC50 (Coxsackievirus B5): > 35 µM | CC50 at 96 h [4]: 50 µM | EC50 [5]: > 35 µM | CC50 at 72 h [6]: > 100 µM | EC50 [7]: 67 µM | CC50 [8]: 35 µM | EC50 [9]: 29 µM | EC50 (Yellow fever virus): > 100 µM | EC50 (Human alphaherpesvirus 1): > 35 µM | EC50 [10]: > 50 µM | EC50 (Vaccinia virus): > 35 µM

c1ccc(Cc2nc3cc4cccnc4cc3n2CC2CCCCC2)cc1
EC50 [1]: > 25 µM | CC50 at 72 h [2]: > 100 µM | EC50 [3]: > 25 µM | EC50 (Coxsackievirus B5): > 25 µM | CC50 at 96 h [4]: 10 µM | EC50 [5]: > 25 µM | CC50 at 72 h [6]: 71 µM | EC50 [7]: > 71 µM | CC50 [8]: 25 µM | EC50 [9]: 10 µM | EC50 (Yellow fever virus): > 71 µM | EC50 (Human alphaherpesvirus 1): > 25 µM | EC50 [10]: > 10 µM | EC50 (Vaccinia virus): > 25 µM

O=c1c(-c2ccccc2)nc2c(Cl)c3ncccc3cc2n1Cc1ccc([N+](=O)[O-])cc1
EC50 [1]: > 100 µM | CC50 at 72 h [2]: > 100 µM | EC50 [3]: > 100 µM | EC50 (Coxsackievirus B5): > 100 µM | CC50 at 96 h [4]: > 100 µM | EC50 [5]: > 100 µM | CC50 at 72 h [6]: > 100 µM | EC50 [7]: > 100 µM | CC50 [8]: > 100 µM | EC50 [9]: > 100 µM | EC50 (Yellow fever virus): > 100 µM | EC50 (Human alphaherpesvirus 1): > 100 µM | EC50 [10]: > 100 µM | EC50 (Vaccinia virus): > 100 µM

COc1nc2cc3cccnc3c(Cl)c2nc1C(C)C
EC50 [1]: > 100 µM | CC50 at 72 h [2]: > 100 µM | EC50 [3]: > 100 µM | EC50 (Coxsackievirus B5): > 100 µM | CC50 at 96 h [4]: > 100 µM | EC50 [5]: > 100 µM | CC50 at 72 h [6]: > 100 µM | EC50 [7]: > 100 µM | CC50 [8]: > 100 µM | EC50 [9]: > 100 µM | EC50 (Yellow fever virus): > 100 µM | EC50 (Human alphaherpesvirus 1): > 100 µM | EC50 [10]: > 100 µM | EC50 (Vaccinia virus): > 100 µM

O=c1c(-c2cccs2)nc2cc3cccnc3c(Cl)c2n1C1CCCCC1
EC50 [1]: > 100 µM | CC50 at 72 h [2]: > 100 µM | EC50 [3]: > 100 µM | EC50 (Coxsackievirus B5): > 100 µM | CC50 at 96 h [4]: > 100 µM | EC50 [5]: > 100 µM | CC50 at 72 h [6]: > 100 µM | EC50 [7]: > 100 µM | CC50 [8]: > 100 µM | EC50 [9]: 15 µM | EC50 (Yellow fever virus): > 100 µM | EC50 (Human alphaherpesvirus 1): > 100 µM | EC50 [10]: > 100 µM | EC50 (Vaccinia virus): > 100 µM

CCCn1c(=O)c(-c2ccccc2)nc2cc3cccnc3c(Cl)c21
EC50 [1]: > 50 µM | CC50 at 72 h [2]: 40 µM | EC50 [3]: > 50 µM | EC50 (Coxsackievirus B5): 7 µM | CC50 at 96 h [4]: 40 µM | EC50 [5]: > 50 µM | CC50 at 72 h [6]: > 100 µM | EC50 [7]: > 100 µM | CC50 [8]: 50 µM | EC50 [9]: 33 µM | EC50 (Yellow fever virus): > 100 µM | EC50 (Human alphaherpesvirus 1): > 50 µM | EC50 [10]: > 40 µM | EC50 (Vaccinia virus): > 50 µM

Cn1c(=O)c(Cc2ccccc2)nc2c(Cl)c3ncccc3cc21
EC50 [1]: > 100 µM | CC50 at 72 h [2]: > 100 µM | EC50 [3]: > 100 µM | EC50 (Coxsackievirus B5): > 100 µM | CC50 at 96 h [4]: > 100 µM | EC50 [5]: > 100 µM | CC50 at 72 h [6]: > 100 µM | EC50 [7]: > 100 µM | CC50 [8]: > 100 µM | EC50 [9]: 10 µM | EC50 (Yellow fever virus): > 100 µM | EC50 (Human alphaherpesvirus 1): > 100 µM | EC50 [10]: > 100 µM | EC50 (Vaccinia virus): > 100 µM

C[C@@]1(O)[C@H](O)[C@@H](CO)O[C@H]1n1cnc2c(=O)[nH]c(N)nc21 [2'-B-METHYL-GUANOSINE]
CC50 at 72 h [2]: > 100 µM | CC50 at 72 h [6]: 1.1 µM | EC50 [7]: 1.9 µM | EC50 (Yellow fever virus): > 100 µM

O=c1c(-c2ccccc2)nc2cc3cccnc3c(Cl)c2n1C1CCCCC1
EC50 [1]: > 70 µM | CC50 at 72 h [2]: > 100 µM | EC50 [3]: > 70 µM | EC50 (Coxsackievirus B5): > 70 µM | CC50 at 96 h [4]: 48 µM | EC50 [5]: > 70 µM | CC50 at 72 h [6]: > 100 µM | EC50 [7]: > 100 µM | CC50 [8]: 70 µM | EC50 [9]: 4 µM | EC50 (Yellow fever virus): > 100 µM | EC50 (Human alphaherpesvirus 1): > 70 µM | EC50 [10]: > 48 µM | EC50 (Vaccinia virus): > 70 µM

Nc1nc2c(ncn2COCCO)c(=O)[nH]1 [ACYCLOVIR]
EC50 (Coxsackievirus B5): > 100 µM

C[C@@]1(O)[C@H](O)[C@@H](CO)O[C@H]1n1ccc(N)nc1=O
EC50 [7]: > 100 µM | CC50 [8]: 16 µM
